# Diaph act CS = diaphorase activation or chemical reduction counter-screen | AID 1229 | 190,000 compounds, 0.005% hits | Diaphorase/resazurin coupled assay, resorufin fluorescence, 16 min; stronger effect = higher value; 1 = vehicle wells, 0 = NADH-free wells | activation factor at 20 µM;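 active = diaphorase activity raised at least twofold by the compound at 20 µM; inactive = activation factor below 2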
#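 Material: purified diaphorase enzyme from Clostridium kluyveri / Medium: HEPES pH 7.4 buffer with MgCl2 and Tween 20 / Schedule: enzyme reaction of 16 min at room temperature / Measured by: resorufin fluorescence, excitation 544 nm, emission 590 nm / Evaluation: rise in resorufin formation, marking diaphorase activation or chemical reduction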
# FLuc act counter = firefly luciferase counter-screen for stimulation assays; P08659; ATPlite luciferase biochemical, luminescence, 10 min; 0 = ATP-free wells, 1 = DMSO control; activation factor at 10 µM; 200,000 tested, under 10 active; AID 1027;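 active = luciferase activation factor, scaled between plate controls, of at least 2 with compound at 10 µM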
# Target sequence (P08659 whole entry, looked up): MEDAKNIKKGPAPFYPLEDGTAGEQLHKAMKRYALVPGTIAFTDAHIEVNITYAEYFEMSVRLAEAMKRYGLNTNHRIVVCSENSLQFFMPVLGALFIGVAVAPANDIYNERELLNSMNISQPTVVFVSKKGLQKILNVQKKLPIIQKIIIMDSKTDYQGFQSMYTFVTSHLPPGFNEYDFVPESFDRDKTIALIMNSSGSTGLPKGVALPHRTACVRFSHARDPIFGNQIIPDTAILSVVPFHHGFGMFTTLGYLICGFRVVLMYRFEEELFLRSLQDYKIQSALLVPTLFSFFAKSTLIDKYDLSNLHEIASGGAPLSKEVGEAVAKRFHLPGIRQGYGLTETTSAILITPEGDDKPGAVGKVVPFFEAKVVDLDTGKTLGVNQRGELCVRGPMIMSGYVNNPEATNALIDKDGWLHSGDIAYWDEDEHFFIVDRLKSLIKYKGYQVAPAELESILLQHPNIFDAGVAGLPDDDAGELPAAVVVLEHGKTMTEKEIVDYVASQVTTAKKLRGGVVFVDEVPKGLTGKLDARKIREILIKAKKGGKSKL
#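 test system = cell-free luciferase reagent | medium = PBS as buffer for the ATP substrate | dosing = test compounds dosed from 2 mM stocks in 100% DMSO | incubation = 10 min at ambient temperature | detection = luminescence measurement of luciferase light output | benchmarks = low control with PBS replacing ATP, high control enzyme plus ATP without compound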
# FLuc inh counter = counter-screen for luciferase assay inhibitors: firefly luciferase inhibition; P08659; ATPLite firefly luciferase biochemical luminescence, 10 min; 200,000 compounds, 1.5% hits; inhibition, % at 10 µM;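 active = inhibition above about 50% when tested at 10 µM, limit read from the data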
# G6PDH counter = L. mesenteroides G6PDH inhibition counter-screen; inhibition, % at 5 µM; Purified L. mesenteroides G6PDH, diaphorase/resazurin coupled fluorescence, 45 min; AID 1020; 200,000 compounds, 0.12% hits; in the data active = inhibition above about 50%
# Diaphorase inh = inhibits diaphorase or chemically oxidizes, flagging diaphorase assay artifacts. AID 1217. 190,000 compounds, 0.69% hits. diaphorase resazurin-to-resorufin fluorescence, NADH, 16 min; bacterial (C. kluyveri) enzyme, not human. inhibition, % at 20 µM;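 active = primary screen inhibition at 20 µM above a set limit, cut at about 50% in these data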;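 note: plate controls were DMSO with full reaction for no effect and wells lacking NADH for full effect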
#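 controls = No-NADH positive control and DMSO neutral control | system = Clostridium kluyveri diaphorase enzyme | timing = reaction incubation of 16 min at room temperature | signal = resorufin fluorescence 544/590 nm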
# The depositor's hits bear a star; . = not tested or not shown. Shown are actives, neighbours in structure and some others; about 2.3% of the full set was active somewhere.
SMILES,Diaph act CS,FLuc act counter,FLuc inh counter,G6PDH counter,Diaphorase inh
O=C(c1ccc(S(=O)(=O)N2CCOCC2)cc1)N(c1cccc(Cl)c1)C1C=CS(=O)(=O)C1 (configuration not stated),0.8,1,-3,4,18
Clc1nc2ccccc2cc1/C=N/Nc1nc2ccccc2[nH]1,1.1,0.1,88*,5,-5
CCN1C2=NCCCN2c2cc(C)c(C)cc21,1,1,-1,0,4
Nc1ccc(O)c2c1C(=O)c1ccccc1C2=O,0.7,0.8,16,0,32
CCCCCCCC[n+]1c(C)n(-c2ccccc2)c2ccc(NC(C)=O)cc21,0.9,1,-4,0,6
N#Cc1c2n(c3c(=S)nc[nH]c13)CCCCC2,0.5,1,1,4,54*
O=C(CN1CCOCC1)NCC12CC3CC(CC(C3)C1)C2,0.9,1.1,-5,2,14
Cc1ccc(C)c(/C=N/n2cc(-c3ccccc3)[nH]c2=S)c1,0.2,1.1,-6,-8,76*
Cc1cc(C2=NNC(=NC3CC3)SC2)c(C)n1-c1ccccc1F,1,0,96*,1,-2
O=Nc1c2cc(-c3ccccc3)[nH]nc-2c2ccccc12,1.1,0.1,87*,8,-8
Oc1ccc2ccccc2c1/C=N/Nc1ccccc1,0.7,1,-3,20,34
O=C(NCc1ccco1)c1cccn2c(=O)c3cc4ccccc4cc3nc12,0.3,1.1,-6,35,66*
O=C1C(N2CCOCC2)=C(n2nnc3ccccc32)C(=O)c2ccccc21,0.7,1,3,61*,25
CC(=O)Nc1nc2ccccc2[nH]1,0.9,1,-2,7,9
CC(=Nc1ccccc1)c1sc2ccccc2c1O,0.8,0.4,61*,-15,19
Cc1cccc(NC(=O)/C=C/c2ccc(Cl)cc2)n1,0.9,0.2,83*,-14,9
Cc1cc(C)c(NC(=O)COC(=O)CCc2ccc(S(=O)(=O)N3CCCCC3)cc2)c(C)c1,0.7,1.1,-8,14,29
CCOc1cc(NC(=S)NCCc2ccccc2)c(OCC)cc1NC(C)=O,.,1.1,-7,10,.
CCOC(=O)c1c(C)[nH]c(C2=NNC(=NC3CC3)SC2)c1C,0.9,0.3,71*,5,8
CCn1c(C)c(C(C)=O)c(NCc2ccccc2)nc1=S,0.5,1.1,-12,8,52*
COC(=O)c1ccc(OCC(=O)c2ccc(O)cc2O)cc1,0.8,0.3,65*,10,25
Cc1ccn2c(C(=O)CSc3ccccc3)c(C)nc2c1,0.9,1,-4,-3,10
O=C(O)C1=C(C(=O)Nc2cc(C(F)(F)F)ccc2Cl)CCCC1,0.9,1,-5,4,6
Cc1ccc(C(NC(=O)C(C)C)c2cc([N+](=O)[O-])c3cccnc3c2O)cc1 (configuration not stated),0.6,1.1,-7,53*,39
Cc1cc(-c2csc3nc[nH]c(=S)c23)cc(C)c1C,0.4,1.1,-8,-3,56*
SMILES,Diaph act CS,FLuc act counter,FLuc inh counter,G6PDH counter,Diaphorase inh
O=C(NNC(=S)NC(=O)C12CC3CC(CC(C3)C1)C2)c1ccncc1,0.5,1,2,1,51*
CC(=O)c1c(N2CCN(c3cccc(Cl)c3)CC2)nc(=S)n(-c2ccccc2)c1C,0.4,1.1,-9,-4,61*
Cc1cccc(NC(=O)c2ccc3ccccc3n2)c1C,0.8,0.6,42,-1,22
Cc1ccc(-c2cc(C(=O)N3CCCc4ccccc43)no2)cc1,0.8,0.4,58*,15,18
CC(C)c1ccc(S(=O)(=O)/N=C2/C=CC(=O)c3ccccc32)cc1,0.7,1,-5,55*,31
CC(=O)c1c(C)[nH]c(C(=O)Nc2nc(C)cs2)c1C,1,0.1,90*,0,0
Cc1nc(-c2ccc(NC(=O)/C=C\C(=O)O)cc2)cs1,0.9,0.5,46,7,11
COC(=O)c1nc2n(n1)C(c1cc(OC)ccc1OC)C(C(=O)OC1CCCCC1)=C(C)N2 (configuration not stated),0.7,1,0,-6,29
COc1cccc2c1NC(C(=O)O)C1CC=CC21 (configuration not stated),0.1,0.9,5,12,93*
Cc1ccc(/C=C/C(=O)C2C(=O)c3ccccc3C2=O)cc1,1,0,97*,2,5
CC(C)Nc1ncnc2c1cnn2-c1ccc(Cl)cc1,0.9,0.4,64*,-2,8
Cc1cccc(Oc2ccc(S(=O)(=O)N3CCCCC3)cc2N)c1,0.8,1.1,-6,1,23
Cc1ccc(C(=O)/C=C/c2ccccc2)o1,0.9,0.3,72*,-2,10
Cc1ccccc1NC(=O)CN1C(=O)S/C(=C\c2ccc(-c3cc(C(=O)O)ccc3C)o2)C1=O,0.3,1,0,10,67*
O=C(N/N=C/c1ccc(Br)cc1)c1ccc(Br)o1,1,0.4,58*,-3,2
CCC(=O)c1ccc(OCC(=O)NC2(C#N)CCCCC2)cc1,0.9,1.1,-5,3,11
COc1cc(C(=O)Nc2ccc3c(c2)OCCO3)ccc1OC(F)F,0.9,0.4,59*,7,6
O=C(/C=C/c1ccc(O)cc1)c1ccc(NC2=C(N3CCCCC3)C(=O)c3ccccc3C2=O)cc1,0.6,0.7,34,52*,36
Cc1cccc(NC(=O)CN2C(=O)S/C(=C\c3ccc(O)c([N+](=O)[O-])c3)C2=O)c1,0.8,1,-2,-9,15
COc1cccc(CNc2ccc(Br)cn2)c1O,1,0.4,62*,8,-2
COc1ccccc1/C=N/Nc1cc(N(C)C)nc(N(C)C)n1,0.5,1.1,-7,37,53*
COc1ccc(-c2nc3oc4cc(OC)ccc4c(=O)c3c(=O)n2Cc2ccco2)cc1,0.8,1.1,-5,-47,23
Cc1cc(C(=O)COC(=O)c2ccc(O)cc2)c(C)n1CC1CCCO1 (configuration not stated),1,0.5,53*,1,5
Cc1ccc(NC(=S)c2nc3ccccc3s2)cc1,0.8,0.3,66*,3,19
COc1ccc(N=C2NN=C(c3ccc4c(c3)OCCO4)CS2)cc1,0.9,1,0,5,12
SMILES,Diaph act CS,FLuc act counter,FLuc inh counter,G6PDH counter,Diaphorase inh
COCC(C)N1C(=O)Cc2c1nc(N)c1c(N)nc(N3CCN(c4ccccc4F)CC3)c(C#N)c21 (configuration not stated),0.4,1,0,2,60*
CCCCN=C1NN=C(c2ccc3c(c2)OCCO3)CS1,0.9,0.2,83*,6,8
Cc1sc2nc(-c3ccccn3)[nH]c(=O)c2c1-c1ccccc1,1,0.7,33,4,0
COCCn1c(=NC(=O)c2cc3ccccc3oc2=O)sc2cc(S(N)(=O)=O)ccc21,0.8,1.1,-7,3,20
CCCCC(=O)Nc1sc2c(c1C#N)CC(C)(C)OC2,1,1,-4,-8,5
O=C(NCc1ccc2c(c1)OCO2)c1cccnc1Cl,0.9,1,1,0,10
